STEP inh = STEP phosphatase inhibitors, primary screen, biochemical, fluorescence intensity, uHTS | Tyrosine-protein phosphatase non-receptor type 5 (Homo sapiens), P54829 | recombinant STEP, OMFP fluorogenic substrate | inhibition, % at 20 µM | 0.25% of 360,000 active | AID 588621, 2011;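 active = inhibition at 20 µM, scaled per plate between control wells, above about 37%, limit read from the data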;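 also: 0% = DMSO with enzyme and substrate and 100% = substrate only without enzyme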
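Measure: Control-normalized % inhibition with plate pattern correction | Test system: STEP phosphatase, cell-free reaction | Medium: pH 6.0 Bis-Tris with DTT and Tween 20 | Technique: Fluorescence, 480/540 nm | Times: Reaction 20 min, ambient temperature | Doses: Single compound dose of 20 µM, 1% DMSO final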
Scp-1 inhibitor = Scp-1 phosphatase inhibitors, primary screen, biochemical, colorimetric, uHTS; Recombinant Scp1, phosphopeptide, malachite green phosphate absorbance; 0.88% of 340,000 active; inhibition, % at 20 µM;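 active = inhibition above about 50% at 20 µM, limit read from the data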;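 also: plate controls were DMSO wells with enzyme for no effect and wells lacking enzyme for full effect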
Target sequence (Q9GZU7 76-261 limits assumed): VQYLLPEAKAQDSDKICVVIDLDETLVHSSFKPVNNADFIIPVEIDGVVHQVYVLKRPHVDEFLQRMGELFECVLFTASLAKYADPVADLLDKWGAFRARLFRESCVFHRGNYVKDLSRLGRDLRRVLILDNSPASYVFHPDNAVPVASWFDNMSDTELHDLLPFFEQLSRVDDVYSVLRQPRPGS
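Incubation: 45 min enzyme reaction at room temperature / System: truncated SCP-1 phosphatase (76-261aa) / Reagent: Phospho 17-mer peptide substrate / Buffer or medium: Acidic Tris acetate buffer with magnesium and detergent / Signal: absorbance at 630 nm / Doses: one concentration, 20 µM, with 1.0% DMSO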
SUMO1-SIM PPI = modulators of SUMO1 protein-protein interactions, primary screen, biochemical, uHTS; Small ubiquitin-related modifier 1 (Homo sapiens), P63165; SUMO1 binding to a labelled peptide, TR-FRET, 1 h; inhibition, % at 20 µM; 0.33% of 360,000 active; in the data active = inhibition above about 37%
Target sequence (P63165 whole entry, looked up): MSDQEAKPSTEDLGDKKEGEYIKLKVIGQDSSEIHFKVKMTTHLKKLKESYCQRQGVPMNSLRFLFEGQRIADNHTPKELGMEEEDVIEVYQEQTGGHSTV
LMPTP block = LMPTP phosphatase inhibitors, primary screen, biochemical, fluorescence intensity, uHTS. inhibition, % at 20 µM. AID 651560, 2012. 0.22% of 360,000 active. recombinant LMPTP-A, OMFP fluorogenic substrate;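 active = compounds that cut the enzyme signal by at least half of the control window in the single-dose screen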;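 also: plate controls were DMSO wells with enzyme plus substrate for no effect and substrate without enzyme for full effect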
Target sequence (P24666 whole entry, looked up): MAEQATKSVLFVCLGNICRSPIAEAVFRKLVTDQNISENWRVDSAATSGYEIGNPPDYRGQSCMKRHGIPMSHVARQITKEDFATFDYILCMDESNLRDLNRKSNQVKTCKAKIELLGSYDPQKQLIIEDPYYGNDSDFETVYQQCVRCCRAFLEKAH
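Test system – LMPTP-A enzyme · Amount – LMPTP-A at 0.625 nM final in the reaction · Buffer or medium – Bis-Tris pH 6.0, DTT, detergent · Reagent – OMFP 400 µM · Doses – single 20 µM dose · Schedule – reaction 50 min, room temperature, dark · Detection – fluorescence intensity of OMFP turnover product · Evaluation – percent inhibition versus substrate-only and uninhibited controls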
DNMT1 block = human DNMT1 methyltransferase inhibitors, primary screen, biochemical, molecular beacon, fluorescence, HinP1I cleavage, uHTS. inhibition (reported as % activation of signal), % at 10 µM. 0.83% of 360,000 active; in the data active = inhibition above about 50%
Scp1 confirm = Scp-1 phosphatase inhibitors, retest, confirmation, biochemical, colorimetric, single concentration; recombinant SCP-1 catalytic domain, phosphate release, malachite green absorbance; 61% of 2,500 active; AID 540281, 2011; inhibition, % at 20 µM; shares compounds with Scp-1 inhibitor;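 also: plate controls were DMSO with enzyme for no effect and buffer wells lacking enzyme for full effect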
MG interference = colorimetric readout interference by compounds, confirmation, artefact control for Scp-1 inhibitor project, biochemical, single concentration; 2,500 tested, under 10 active; apparent inhibition (interference), % at 20 µM; Colorimetric interference counterscreen, malachite green absorbance 630 nm; AID 540313, 2011; shares compounds with Scp-1 inhibitor;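 also: compounds added after enzyme reaction finished so only phosphate colour detection is probed; plate controls were DMSO wells with completed Scp-1 reaction for no effect and substrate wells lacking enzyme for full effect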
Scp1 DSF = Scp-1 binding by thermal shift, confirmation, orthogonal assay for Scp-1 inhibitor project, biophysical, differential scanning fluorimetry; shares compounds with Scp-1 inhibitor; Recombinant SCP1, Sypro Orange thermal shift Tm; thermal shift relative to vanadate control, % at 40 µM; 25% of 1,500 active; AID 540329, 2011;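 active = substances whose mean melting-temperature shift, as a percentage of the reference inhibitor's shift, reaches about 5.3%, limit read from the data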;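 also: 0% = Tm of DMSO wells and 100% = Tm with sodium orthovanadate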
Beacon interf DR = spectral interference with molecular beacon fluorescence, dose response, artefact control for DNMT1 inhibitor project, biochemical, fluorescent molecular beacon; spectral interference counter-screen; shares compounds with DNMT1 block; 200 tested, under 10 active; IC50, µM; AID 602382, 2012; call rule not given here
DNMT1 inh conf = DNMT1 methyltransferase inhibitor retest, confirmation, biochemical, molecular beacon, fluorescence, single concentration; shares compounds with DNMT1 block; DNMT1 molecular beacon HinP1I cleavage; inhibition, % at 10 µM; 8% of 2,300 active;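 active = average inhibition of at least 30% in the single-concentration confirmation test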
Beacon interf = beacon fluorescence artifact counter-screen | shares compounds with DNMT1 block | DNMT1 molecular beacon spectral interference counterscreen, fluorescence 485/520 | activation (fluorescence interference), % at 10 µM | 1% of 2,300 active;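 active = activation of at least 30% at 10 µM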;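 also: DNMT1 catalytic domain with a HinP1I cleavage step and a FAM/dabcyl DNA beacon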
Starred values were filed as active, the others as inactive. This is a sample that favours compounds with a hit; in the whole collection about 1.7% have one here.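 The calls were made as follows, unless noted: active = inhibition of at least 30% at 20 µM; inactive = the rest.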

How did CCOCCCn1c(=NC(C)=O)c(C#N)cc2c(=O)n3cccc(C)c3nc21 do in these assays?
STEP inh: -1; Scp-1 inhibitor: 10; SUMO1-SIM PPI: 8; LMPTP block: 22; DNMT1 block: 22

What do the screens show for `CCCCn1c(SCC(=O)NC(=O)NCc2ccco2)nc2cc(S(N)(=O)=O)ccc21`?
STEP inh: 2; Scp-1 inhibitor: 64*; SUMO1-SIM PPI: 5; LMPTP block: 9; DNMT1 block: 89*; Scp1 confirm: 58*; MG interference: -12; Scp1 DSF: -3; DNMT1 inh conf: 5; Beacon interf: 1

Results for COc1ccc(/C=C2\SC(c3ccc(C)cc3)=NC2=O)cc1OC ?
STEP inh: -20; Scp-1 inhibitor: -3; SUMO1-SIM PPI: -25; LMPTP block: 1; DNMT1 block: -8

What do the screens show for `CC1=NN(c2ccccc2)C(=O)/C1=C/C=C/c1ccccc1`?
STEP inh: 2; Scp-1 inhibitor: -12; SUMO1-SIM PPI: 31; LMPTP block: 2; DNMT1 block: 14

Results for CC[N+](CC)(CC)CCCCOc1ccc2c(c1)C(=O)c1cc(OCCCC[N+](CC)(CC)CC)ccc1-2 ?
STEP inh: 1; Scp-1 inhibitor: 99*; SUMO1-SIM PPI: -47; LMPTP block: 7; DNMT1 block: 50*; Scp1 confirm: 10; MG interference: 2; DNMT1 inh conf: 13; Beacon interf: -2

How did C=CCc1cc(C=Nc2ccc(N3CCOCC3)cc2)cc(OCC)c1O do in these assays?
STEP inh: 0; Scp-1 inhibitor: -5; SUMO1-SIM PPI: 0; LMPTP block: 0; DNMT1 block: -4

Results for O=C(Nc1ccc(NC(=O)c2cccs2)cc1)c1ccc(Br)o1 ?
STEP inh: 29; Scp-1 inhibitor: 61*; SUMO1-SIM PPI: 22; LMPTP block: 42; DNMT1 block: 54*; Scp1 confirm: 72*; MG interference: -12; Scp1 DSF: -9; DNMT1 inh conf: -1; Beacon interf: -5

Results for CC(Cc1c[nH]c2ccccc12)C(=O)NCc1ccco1 (centres undefined) ?
STEP inh: 0; Scp-1 inhibitor: 103*; SUMO1-SIM PPI: 60*; LMPTP block: 0; DNMT1 block: 74*; Scp1 confirm: 60*; MG interference: -16; Scp1 DSF: -18; DNMT1 inh conf: 10; Beacon interf: 3

Results for COc1ccc([C@@H]2[C@@H]3C(=O)N(C(C)(C)C)C(=O)[C@@H]3[C@]3(C)C(=O)N(c4ccc(C)cc4)C(=O)N23)cc1 ?
STEP inh: 0; Scp-1 inhibitor: -3; SUMO1-SIM PPI: 3; LMPTP block: 1; DNMT1 block: -4

How did CC(=O)Nc1ccc(S(=O)(=O)NCCN2CCNC2=O)cc1Cl do in these assays?
STEP inh: 1; Scp-1 inhibitor: -2; SUMO1-SIM PPI: 8; LMPTP block: 0; DNMT1 block: 3; Scp1 confirm: -16; MG interference: -13

How did NC(=O)NN=C1CCC(OCc2ccccc2)CC1CC(=O)O (centres undefined) do in these assays?
STEP inh: 0; SUMO1-SIM PPI: 0; LMPTP block: -1; DNMT1 block: 0

What do the screens show for `CC(C)(C)OC(=O)NCc1ccc(NC(=O)c2nc[nH]c2C(=O)NCCCCCCNC(=O)c2[nH]cnc2C(=O)Nc2ccc(CNC(=O)OC(C)(C)C)cc2)cc1`?
STEP inh: 0; Scp-1 inhibitor: -5; SUMO1-SIM PPI: 7; LMPTP block: 8; DNMT1 block: 15

How did O=C1NN(c2ccccc2)C(=O)/C1=C/c1ccc(-c2ccc(C(=O)O)cc2)o1 do in these assays?
STEP inh: 10; Scp-1 inhibitor: 77*; SUMO1-SIM PPI: 5; LMPTP block: 5; DNMT1 block: 78*; Scp1 confirm: 58*; MG interference: -18; Scp1 DSF: 15*; Beacon interf DR: >99; DNMT1 inh conf: 30; Beacon interf: -1

Results for O=C(N/N=C\C=C\c1ccco1)c1cc(-c2ccc3ccccc3c2)n[nH]1 ?
STEP inh: 4; Scp-1 inhibitor: 70*; SUMO1-SIM PPI: 16; LMPTP block: 15; DNMT1 block: 68*; Scp1 confirm: 42*; MG interference: -14; Scp1 DSF: 13*; DNMT1 inh conf: 5; Beacon interf: 30

Results for CCCCn1c(N)c(N(CC(C)C)C(=O)c2ccc(S(=O)(=O)N3CCCCC3)cc2)c(=O)[nH]c1=O ?
STEP inh: -2; Scp-1 inhibitor: -4; SUMO1-SIM PPI: -6; LMPTP block: -1; DNMT1 block: 1

What do the screens show for `CN(CCOc1ccccc1)C(=O)CNC(=O)c1ccc(C(C)(C)C)cc1`?
STEP inh: 0; Scp-1 inhibitor: -3; SUMO1-SIM PPI: -5; LMPTP block: 0; DNMT1 block: -2

Results for O=C(NCc1ccc2c(c1)OCO2)C1CC(=O)N(CCc2ccccc2)C1 (centres undefined) ?
STEP inh: 6; Scp-1 inhibitor: -10; SUMO1-SIM PPI: 7; LMPTP block: -2; DNMT1 block: -2; Scp1 confirm: -8; MG interference: -8

Results for COc1ccc(/C=C2\SC(=S)N(CCCC(=O)Nc3ccc(O)cc3)C2=O)cc1 ?
STEP inh: -3; Scp-1 inhibitor: -11; SUMO1-SIM PPI: -25; LMPTP block: 0; DNMT1 block: -14

Results for CN(C)CCN(C)C1CN(C2CCCC2)S(=O)(=O)C1 (centres undefined) ?
STEP inh: 2; SUMO1-SIM PPI: 3; LMPTP block: -6; DNMT1 block: 8

Screening data as filed in PubChem BioAssay.
